A selection: hits, their analogues and other compounds. The true share with any hit is near 2%.
Autophagy HCS = alters autophagy in cells; MEF GFP-LC3 puncta imaging; test concentration mostly 10 µM; calls only at 10 µM (by protocol); actives 0.98% (n = 190,000); AID 463193;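 active = percentage of spot-positive cells more than 3 SD above its plate mean, without a fluorescence outlier flag or 80% toxicity; inconclusive = no clear call, values can overlap the other calls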;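 note: spot-positive cell cutoff set from DMSO-treated cells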
Insulin prom up = MIN6 insulin promoter up-regulation; MIN6 insulin promoter-GFP reporter, high-content imaging; stronger effect = higher value; z-score at 5 µM; actives 0.3% (n = 190,000); AID 1625;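 active = z-score above 3 at 5 µM with at least 500 cells counted in the well; inconclusive = wells under 500 cells, flagged as cytotoxic or low count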
Dynein cargo inh = blocks dynein driven cargo transport along microtubules; 3617.4 mouse cells, GR-EGFP nuclear translocation imaging; test concentration mostly 20 µM; stimulated with dexamethasone, 1 µM; stronger effect = lower value; z-score, hits read low; actives 0.47% (n = 220,000); AID 1381;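 active = plate z-score of nuclear minus cytoplasmic receptor signal below a set negative limit, without overly bright fluorescence or cell loss, cut at about -3.5 in these data, passing the limit was not always enough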;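 note: z-score of nuclear minus cytoplasmic ring GR-EGFP intensity difference per well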
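Buffer or medium – tet-free medium with charcoal-stripped serum · Signal – automated 10x imaging of fixed Hoechst-stained cells · Also added – dexamethasone agonist, 1.0 µM final, for 30 min · Incubation – induction 48 h, compound 1 h, agonist 30 min · Read-out – GR-EGFP nuclear translocation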
INS promoter inh = TRM-6 insulin promoter activity inhibition | TRM-6 cells (human fetal islet line), insulin promoter-eGFP reporter, imaging; reporter expression induced with tamoxifen | inhibition, % at 2 µM | AID 1273 | actives 0.9% (n = 130,000);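 active = inhibition above the mean plus 3 SD, with well images judged a real hit on visual review, cut at about 60% in these data, passing the limit was not always enough; inconclusive = inhibition over the cutoff but images rejected on review; inactive = inhibition not above the cutoff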
Dynein inh conf = dynein cargo transport inhibition, confirmation; actives 69% (n = 1,000); calls only at 20 µM; shares compounds with Dynein cargo inh; 3617.4 GR-EGFP nuclear translocation imaging, dexamethasone-induced; AID 463116;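 active = inhibition of receptor movement into the nucleus at or above a set limit in both runs, with normal cell brightness and cell count; inconclusive = limit reached in only one run, brightness and count normal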;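 note: dexamethasone at 1 µM final in well for 30 min; nuclear minus cytoplasmic GR-EGFP mean intensity difference in channel 2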
Starred values were filed as active, the others as inactive.

CCCCCCC(=O)N(O)C1CC(=O)N(c2ccc(Cl)cc2)C1=O (stereo not drawn) was read as Insulin prom up 0.71, Dynein cargo inh -5.1* and Dynein inh conf active.
For CC1(C)Cc2c(C#N)c(NCC3CCCO3)nc(-c3ccco3)c2CO1 (stereo not drawn) the results were Autophagy HCS inactive, Insulin prom up -1.7, Dynein cargo inh -1.5 and INS promoter inh 9.
For CCOC(=O)c1c(C)oc2c1c(C(c1cccnc1)N1CCOCC1)c(O)c1ccccc12 (stereo not drawn) the results were Autophagy HCS inactive, Insulin prom up 0.96, Dynein cargo inh -3.7* and Dynein inh conf inconclusive.
For CCOC(=O)/C(=C/C=C1\Sc2cc(C)c(C)cc2N1CC)C(C)=O the results were Autophagy HCS inactive, Dynein cargo inh -3.8 and Dynein inh conf inactive.
Cc1cc(C(F)(F)F)c2c(N)c(C(=O)Nc3cc(C)on3)sc2n1 was read as Autophagy HCS inactive, Insulin prom up 0.91, Dynein cargo inh 0.8 and INS promoter inh 11.
For S=c1[nH]nc(-c2n[nH]c3c2CCC3)n1/N=C/C=C/c1ccccc1 the results were Insulin prom up -0.71 and Dynein cargo inh -0.96.
Screening CCCOC(=O)c1ccc(Cl)c(NC(=O)c2cccnc2)c1 returned Autophagy HCS inactive, Insulin prom up -0.08 and Dynein cargo inh -0.13.
For Cn1cc(/C=N\O)nc2c(=O)n(-c3ccccc3)c(=O)nc1-2 the results were Autophagy HCS inactive, Insulin prom up 2.9 and Dynein cargo inh -0.25.
For O=C(Nc1ccccc1Br)C1CC(=O)N(c2ccc3c4c(cccc24)CC3)C1 (stereo not drawn) the results were Autophagy HCS inactive, Insulin prom up 0.21, Dynein cargo inh 0.0023 and INS promoter inh 19.
Cc1cc(N)n(-c2ccccn2)n1 was read as Insulin prom up -0.38 and Dynein cargo inh -0.64.
Screening CCCCc1ccc(N/C(N)=N/c2nc(C)cc(C)n2)cc1 returned Insulin prom up -0.23 and Dynein cargo inh -0.98.
Screening O=C(Cn1c(C(F)(F)F)nc2ccccc21)Oc1cccc(C(F)(F)F)c1 returned Autophagy HCS inactive, Insulin prom up -0.08 and Dynein cargo inh -4.2*.
`CC1(C)COC(/C=C/c2cccc([N+](=O)[O-])c2)=N1` gave Autophagy HCS inactive, Dynein cargo inh -4.5*, INS promoter inh 29 and Dynein inh conf active.
COc1ccc(-c2nnc(S/C(=C/c3ccc(Cl)cc3)C(=O)O)o2)cc1 was read as Autophagy HCS inactive, Insulin prom up 2, Dynein cargo inh -1.4 and INS promoter inh 40.
COc1ccc(/C=N/N2C(=O)C3C4C=CC(CC4)C3C2=O)c(OC)c1 (stereo not drawn) was read as Autophagy HCS inactive, Insulin prom up -0.18, Dynein cargo inh -0.52 and INS promoter inh 42.
For CN(c1ccccc1)c1ccc(/C=C/[N+](=O)[O-])cc1 the results were Autophagy HCS inactive, Insulin prom up 0.57, Dynein cargo inh -3.6* and Dynein inh conf inactive.
For COC(=O)C1=C(C)N(Cc2ccco2)C(=O)/C1=C\c1ccc([N+](=O)[O-])cc1 the results were Autophagy HCS inactive, Insulin prom up -0.51, Dynein cargo inh -3.6* and Dynein inh conf active.
`COc1ccc(CC(=O)n2[nH]c(=O)ccc2=O)cc1OC` gave Insulin prom up 0.33, Dynein cargo inh -3.6* and Dynein inh conf inactive.
O=C(/C=C/c1ccccc1)c1ccc2c(c1)OCO2 was read as Insulin prom up 0.21 and Dynein cargo inh -0.62.
For CNC(=O)CS(=O)CC(=O)Nc1cc(OCCOC)c(Cl)cc1Cl (stereo not drawn) the results were Autophagy HCS inactive, Insulin prom up -0.57 and Dynein cargo inh 1.2.
Screening COc1ccc(-c2c(C(F)(F)F)oc3c(CN4CCN(C)CC4)c(O)ccc3c2=O)cc1 returned Autophagy HCS inactive, Insulin prom up -0.06, Dynein cargo inh -0.7 and INS promoter inh -50.
CC(=O)n1cc(N(C(=O)CCl)c2ccccc2)c2ccccc21 was read as Insulin prom up inconclusive, Dynein cargo inh -4.5* and Dynein inh conf active.
Screening COCc1ccc(CN2CCc3c([nH]c4ccccc34)C2CC(C)C)o1 (stereo not drawn) returned Autophagy HCS inactive and Dynein cargo inh -1.2.
Screening Cc1ccc(C(=O)OCC(=O)NCc2cccs2)c(C)c1 returned Autophagy HCS active, Insulin prom up 0.32 and Dynein cargo inh -0.65.
For O=C(O)c1ccc(NC2=C(Cl)C(=O)c3ccccc3C2=O)cc1 the results were Dynein cargo inh -5.2* and Dynein inh conf active.
`Cn1nc(-c2ccc(Cl)cc2)c2cc(C(=O)N3CCOCC3)sc21` gave Autophagy HCS inactive, Insulin prom up -0.59 and Dynein cargo inh -0.48.
`COc1ccc(C2=CC(=O)N(Nc3ccccc3)C2=O)cc1` gave Autophagy HCS inactive, Insulin prom up -0.36, Dynein cargo inh -5.1* and Dynein inh conf active.
Screening Cc1nc([N+](=O)[O-])c(Br)n1CC(=O)c1ccc(Cl)cc1 returned Autophagy HCS inactive, Insulin prom up 0, Dynein cargo inh -6.5*, INS promoter inh 69* and Dynein inh conf active.
For N#Cc1cc(N)ccc1-n1cccc1 the results were Insulin prom up 0.27 and Dynein cargo inh 1.2.
For O=[N+]([O-])c1ccc(Sc2nccn2Cc2ccccc2)c([N+](=O)[O-])c1 the results were Autophagy HCS inactive, Insulin prom up 0.24, Dynein cargo inh -4.6*, INS promoter inh 16 and Dynein inh conf active.
For N=c1n(Cc2ccccc2)c2ccccc2n1CC(O)COc1ccc(Cl)cc1Cl (stereo not drawn) the results were Autophagy HCS inactive, Insulin prom up inconclusive, Dynein cargo inh -3.8*, INS promoter inh -14 and Dynein inh conf inactive.
CCn1c(SCC(=O)N2CCOCC2)nc2oc3c(Cl)cc(Cl)cc3c(=O)c2c1=O was read as Autophagy HCS inactive, Dynein cargo inh -3.5* and Dynein inh conf active.
Screening O=C(Nc1ccc(N2CCCC2)c(Cl)c1)c1ccc([N+](=O)[O-])o1 returned Autophagy HCS inactive, Insulin prom up 0.88, Dynein cargo inh -4* and Dynein inh conf active.
Screening Cc1nn(-c2ccccc2)c(Cl)c1CN(C(=O)CCl)c1ccc(Cl)cc1 returned Autophagy HCS inactive, Insulin prom up -0.2, Dynein cargo inh -3.9*, INS promoter inh inconclusive and Dynein inh conf active.
Screening Cn1c(Cl)cnc1C1CC(=O)c2cc(Cl)ccc2O1 (stereo not drawn) returned Autophagy HCS inactive, Insulin prom up -3.4, Dynein cargo inh -5.9* and Dynein inh conf inconclusive.
For CCC(=O)Nc1sc2c(c1C#N)CCC2 the results were Autophagy HCS inactive, Insulin prom up -0.1, Dynein cargo inh -0.36 and INS promoter inh 7.
For O=C(CC1SC(=Nc2ccccc2)N(CCO)C1=O)Nc1ccccc1 (stereo not drawn) the results were Autophagy HCS inactive, Insulin prom up 0.83 and Dynein cargo inh -0.22.

Screening results deposited in PubChem BioAssay by several laboratories.
